From ChEMBL document CHEMBL1132240, “Design and synthesis of modified quinolones as antitumoral acridones” (J Med Chem, 1999)

Tests used:
HL-60 [1] = assay: Cytotoxic activity against human promyelocytic leukemia HL-60 concentration of agent required to reduce cell viability by 50%; format: functional, cell-based
Method in brief: (§1)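 Modified MTT assay. Cells seeded per well with graded drug: CHO 2.5 × 10^3, B16 5 × 10^3, P388 and LLC 10^4, HL-60 and LoVo 5 × 10^4. After 68 h, MTT (2.5 mg/mL) added for 4 h at 37 °C. Formazan dissolved in DMSO and A550 read. Inhibition taken as fractional A550 decrease vs control. IC50/IC90 from Chou's median-effect equation.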

P388 [2] = assay: Cytotoxic activity against murine lymphocytic leukemia P388 concentration of agent required to reduce cell viability by 50%; format: functional, cell-based; details: Mus musculus; method in brief: as §1
P388 [3] = assay: Cytotoxic activity against murine lymphocytic leukemia P388 concentration of agent required to reduce cell viability by 90%; format: functional; details: Mus musculus; method in brief: as §1
HL-60 [4] = assay: Cytotoxic activity against human promyelocytic leukemia HL-60 concentration of agent required to reduce cell viability by 90%; format: functional; method in brief: as §1
HL-60 [5] = assay: Cytotoxic activity against Human promyelocytic Leukemia HL-60 Concentration of agent required to reduce cell viability by 50%; format: functional, cell-based; method in brief: as §1
HL-60 [6] = assay: Cytotoxic activity against Human promyelocytic Leukemia HL-60 Concentration of agent required to reduce cell viability by 90%; format: functional; method in brief: as §1
P388 [7] = assay: Cytotoxic activity against Murine Lymphocytic Leukemia P388 Concentration of agent required to reduce cell viability by 50%; format: functional, cell-based; details: Mus musculus; method in brief: as §1
P388 [8] = assay: Cytotoxic activity Murine Lymphocytic Leukemia P388 Concentration of agent required to reduce cell viability by 90%; format: functional; details: Mus musculus; method in brief: as §1
LoVo [9] = assay: Cytotoxic activity against solid tumor, LoVo, (human colon adenocarcinoma) Concentration of agent required to reduce cell viability by 90%; format: functional; method in brief: as §1
[10] = test system: Lewis lung carcinoma cell line; assay: Cytotoxic activity against solid tumor LLC(Lewis lung carcinoma), concentration of agent required to reduce cell viability by 90%; format: functional; details: Mus musculus; method in brief: as §1
LoVo [11] = assay: Cytotoxic activity against solid tumor, LoVo, (human colon adenocarcinoma) Concentration of agent required to reduce cell viability by 50%; format: functional, cell-based; method in brief: as §1
[12] = Ratio of antilog(mean log IC50 in bone marrow sample) and antolog(mean log IC90) in HL-60); format: functional
Method in brief: (§2)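 Second-stage assay on HL-60 (5 × 10^4/well) and soybean-agglutinin-negative mononuclear marrow cells (5 × 10^5/well) from six healthy donors. Four wells per concentration, 48 h at 37 °C, then [125I]iododeoxyuridine plus fluorodeoxyuridine for 18 h. Inhibition from fractional uptake decrease; IC50/IC90 by median-effect equation. Ranges are antilog(mean log ± 2SD); ratios use mean antilogs.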

Homo sapiens [13] = species: Homo sapiens; assay: Relative cytotoxicity against Human bone marrow samples; Value is in range, activity expressed as IC90; format: functional; method in brief: as §2
CHO [14] = assay: Cytotoxic activity against solid tumor, CHO (Chinese hamster ovaric carcinoma) Concentration of agent required to reduce cell viability by 90%; format: functional; details: Cricetulus griseus; method in brief: as §1
HL-60 [15] = assay: Relative cytotoxicity against Human promyelocytic Leukemia(HL-60) cells; Value is in range, activity expressed as IC50; format: functional, cell-based; method in brief: as §2
B16 [16] = assay: Cytotoxic activity against solid tumor, B16 (murine melanoma) Concentration of agent required to reduce cell viability by 50%; format: functional, cell-based; details: Mus musculus; method in brief: as §1
B16 [17] = assay: Cytotoxic activity against solid tumor, B16 (murine melanoma) Concentration of agent required to reduce cell viability by 90%; format: functional; details: Mus musculus; method in brief: as §1
[18] = Ratio of antilog(mean log IC50 in bone marrow sample) and antolog(mean log IC50) in HL-60); format: functional; method in brief: as §2
[19] = test system: Lewis lung carcinoma cell line; assay: Cytotoxic activity against solid tumor LLC(Lewis lung carcinoma), concentration of agent required to reduce cell viability by 50%; format: functional, cell-based; details: Mus musculus; method in brief: as §1
HL-60 [20] = assay: Relative cytotoxicity against Human promyelocytic Leukemia(HL-60) cells; Value is in range, activity expressed as IC90; format: functional; method in brief: as §2
[21] = Ratio of antilog(mean log IC90 in bone marrow sample) and antolog(mean log IC90) in HL-60); format: functional; method in brief: as §2
CHO [22] = assay: Cytotoxic activity against solid tumor, CHO (Chinese hamster ovaric carcinoma) Concentration of agent required to reduce cell viability by 50%; format: functional, cell-based; details: Cricetulus griseus; method in brief: as §1
Homo sapiens [23] = species: Homo sapiens; assay: Relative cytotoxicity against Human bone marrow samples; Value is in range, activity expressed as IC50; format: functional; method in brief: as §2

## CCN(CC)CCn1c2cc(N3CCN(C)CC3)c(N)cc2c(=O)c2c(OC)cc(OC)cc21
HL-60 [1]
  IC50: 8.3 µM
P388 [2]
  IC50: 3.4 µM
P388 [3]
  IC90: 5.8 µM
HL-60 [4]
  IC90: 17 µM

## CCN(CC)c1cc2c(cc1N)c(=O)c1c(O)cc(O)cc1n2CC
HL-60 [5]
  IC50: 24 µM
HL-60 [6]
  IC90: 58 µM
P388 [7]
  IC50: 24 µM
P388 [8]
  IC90: 50 µM

## CCn1c2cc(Cl)ccc2c(=O)c2c(O)cc(O)cc21
HL-60 [5]
  IC50: > 100 µM
HL-60 [6]
  IC90: > 100 µM
P388 [7]
  IC50: > 100 µM
P388 [8]
  IC90: > 100 µM

## CCn1c2cc(N3CCSCC3)c(N)cc2c(=O)c2c(O)cc(O)cc21
P388 [7]
  IC50: > 100 µM
P388 [8]
  IC90: > 100 µM

## COc1cc(O)c2c(=O)c3cc(N)c(N4CCN(C)CC4)cc3n(C)c2c1
HL-60 [1]
  IC50: 23 µM
P388 [2]
  IC50: 3.4 µM
P388 [3]
  IC90: 6.8 µM
HL-60 [4]
  IC90: 33 µM

## CCn1c2cc(Cl)c(N)cc2c(=O)c2c(O)cc(O)cc21
HL-60 [5]
  IC50: 13 µM
HL-60 [6]
  IC90: 74 µM
LoVo [9]
  IC90: > 100 µM
[10]
  IC90: > 100 µM
LoVo [11]
  IC50: 15 µM
[12]
  Ratio: 0.1
Homo sapiens [13]
  IC90: 74.1 µM
P388 [7]
  IC50: 1.6 µM
CHO [14]
  IC90: 71 µM
HL-60 [15]
  IC50: 17 µM
B16 [16]
  IC50: 2.8 µM
B16 [17]
  IC90: 28 µM
[18]
  Ratio: 0.6
[19]
  IC50: 16 µM
HL-60 [20]
  IC90: 97.5 µM
[21]
  Ratio: 0.5
CHO [22]
  IC50: 5.8 µM
Homo sapiens [23]
  IC50: 7.08 µM
P388 [8]
  IC90: 13 µM

## CCN(CC)CCn1c2cc(Cl)c(N)cc2c(=O)c2c(OC)cc(OC)cc21
HL-60 [1]
  IC50: 8.6 µM
P388 [2]
  IC50: 4.3 µM
P388 [3]
  IC90: 14 µM
HL-60 [4]
  IC90: 29 µM

## CCn1c2cc(N3CC(C)NC(C)C3)c(N)cc2c(=O)c2c(O)cc(O)cc21 (stereo not given)
HL-60 [5]
  IC50: 21 µM
HL-60 [6]
  IC90: 32 µM
LoVo [9]
  IC90: 37 µM
[10]
  IC90: 43 µM
LoVo [11]
  IC50: 21 µM
P388 [7]
  IC50: 6.2 µM
CHO [14]
  IC90: 38 µM
B16 [16]
  IC50: 22 µM
B16 [17]
  IC90: 32 µM
[19]
  IC50: 29 µM
CHO [22]
  IC50: 12 µM
P388 [8]
  IC90: 18 µM

## CCN(CC)CCn1c2cc(O)c(N)cc2c(=O)c2c(O)cc(O)cc21
HL-60 [5]
  IC50: > 100 µM
HL-60 [6]
  IC90: > 100 µM
P388 [7]
  IC50: 26 µM
P388 [8]
  IC90: 56 µM

## CCn1c2cc(Cl)c(N)cc2c(=O)c2c(OC)cc(OC)cc21
HL-60 [1]
  IC50: 16 µM
P388 [2]
  IC50: 14 µM
P388 [3]
  IC90: 33 µM
HL-60 [4]
  IC90: 62 µM

## CCn1c2cc(Cl)c(N)cc2c(=O)c2c(O)cc(OC)cc21
P388 [2]
  IC50: 16 µM
P388 [3]
  IC90: > 100 µM

## CCN(CC)CCNc1cc2c(cc1N)c(=O)c1c(O)cc(O)cc1n2CC
HL-60 [5]
  IC50: 19 µM
HL-60 [6]
  IC90: 46 µM
LoVo [9]
  IC90: 30 µM
[10]
  IC90: 46 µM
LoVo [11]
  IC50: 19 µM
P388 [7]
  IC50: 4.3 µM
CHO [14]
  IC90: 17 µM
B16 [16]
  IC50: 10 µM
B16 [17]
  IC90: 38 µM
[19]
  IC50: 25 µM
CHO [22]
  IC50: 8.1 µM
P388 [8]
  IC90: 11 µM
